In brackets after ≈: the same amount, converted by molar mass.
Tests used:
Type in all cases: functional
[1] = tested on: Streptococcus pneumoniae; assay: Antimicrobial activity against penicillin-susceptible Streptococcus pneumoniae by agar dilution method
[2] = tested on: Streptococcus pneumoniae; assay: Antimicrobial activity against penicillin-intermediate Streptococcus pneumoniae by agar dilution method
[3] = tested on: Streptococcus pneumoniae; assay: Antimicrobial activity against penicillin-resistant Streptococcus pneumoniae by agar dilution method
How it was run: (§1)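 Agar dilution MIC on Mueller-Hinton agar with 5% sheep blood, inocula 10^4 CFU/spot; amoxicillin-clavulanate combined 1:2; S. pneumoniae ATCC 49619 quality control each run.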

[4] = tested on: Streptococcus pneumoniae; assay: Antimicrobial activity against Streptococcus pneumoniae 19A by agar dilution method; how it was run: as §1
[5] = tested on: Streptococcus pneumoniae; assay: Antimicrobial activity against Streptococcus pneumoniae 1 by time-kill analysis
How it was run: (§2)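 Time-kill in cation-adjusted Mueller-Hinton broth with 5% lysed horse blood; inocula 5 × 105 to 5 × 10^6 CFU/ml; drugs at MIC, 2× and 4× MIC; 35°C shaking water bath; viable counts at 0, 3, 6, 12 and 24 h. Bactericidal if ≥3 log10 CFU/ml (99.9%) reduction from original inoculum; 90% and 99% killing also scored.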

[6] = tested on: Streptococcus pneumoniae; assay: Antimicrobial activity against Streptococcus pneumoniae 2 by time-kill analysis
How it was run: (§3)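 Time-kill in cation-adjusted Mueller-Hinton broth with 5% lysed horse blood; inocula 5 × 105 to 5 × 10^6 CFU/ml; drugs at MIC, 2× and 4× MIC; 35°C shaking water bath; viable counts at 0, 3, 6, 12, 24 h. Bactericidal = ≥3 log10 CFU/ml (99.9%) drop from original inoculum; 90%/99%/99.9% killing scored per strain.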

[7] = tested on: Streptococcus pneumoniae; assay: Antimicrobial activity against Streptococcus pneumoniae 3 by time-kill analysis; how it was run: as §3
[8] = tested on: Streptococcus pneumoniae; assay: Antimicrobial activity against Streptococcus pneumoniae 4 by time-kill analysis; how it was run: as §3
[9] = tested on: Streptococcus pneumoniae; assay: Antimicrobial activity against Streptococcus pneumoniae 5 by time-kill analysis; how it was run: as §2
[10] = tested on: Streptococcus pneumoniae; assay: Antimicrobial activity against Streptococcus pneumoniae 6 by time-kill analysis; how it was run: as §3
[11] = tested on: Streptococcus pneumoniae; assay: Antimicrobial activity against Streptococcus pneumoniae 7 by time-kill analysis; how it was run: as §3
[12] = tested on: Streptococcus pneumoniae; assay: Antimicrobial activity against Streptococcus pneumoniae 8 by time-kill analysis; how it was run: as §3
[13] = tested on: Streptococcus pneumoniae; assay: Antimicrobial activity against Streptococcus pneumoniae 9 by time-kill analysis; how it was run: as §2
[14] = tested on: Streptococcus pneumoniae; assay: Antimicrobial activity against Streptococcus pneumoniae 10 by time-kill analysis; how it was run: as §3
[15] = tested on: Streptococcus pneumoniae; assay: Antimicrobial activity against Streptococcus pneumoniae 11 by time-kill analysis; how it was run: as §3
[16] = tested on: Streptococcus pneumoniae; assay: Antimicrobial activity against Streptococcus pneumoniae 12 by time-kill analysis; how it was run: as §3
[17] = tested on: Streptococcus pneumoniae; assay: Antimicrobial activity against Streptococcus pneumoniae isolate 24 by agar dilution method
[18] = tested on: Streptococcus pneumoniae; assay: Antimicrobial activity against Streptococcus pneumoniae isolate 33 by agar dilution method; how it was run: as §1
[19] = tested on: Streptococcus pneumoniae; assay: Antimicrobial activity against Streptococcus pneumoniae isolate 37 by agar dilution method; how it was run: as §1
[20] = tested on: Streptococcus pneumoniae; assay: Antimicrobial activity against Streptococcus pneumoniae isolate 1055 by agar dilution method
[21] = tested on: Streptococcus pneumoniae; assay: Antimicrobial activity against Streptococcus pneumoniae isolate 1146 by agar dilution method; how it was run: as §1
[22] = tested on: Streptococcus pneumoniae; assay: Antimicrobial activity against Streptococcus pneumoniae isolate 1147 by agar dilution method; how it was run: as §1
[23] = tested on: Streptococcus pneumoniae; assay: Antimicrobial activity against Streptococcus pneumoniae isolate 1384 by agar dilution method; how it was run: as §1
[24] = tested on: Streptococcus pneumoniae; assay: Antimicrobial activity against Streptococcus pneumoniae isolate 1394 by agar dilution method
[25] = tested on: Streptococcus pneumoniae; assay: Antimicrobial activity against Streptococcus pneumoniae isolate 1397 by agar dilution method; how it was run: as §1
[26] = tested on: Streptococcus pneumoniae; assay: Antimicrobial activity against Streptococcus pneumoniae isolate 1424 by agar dilution method; how it was run: as §1
[27] = tested on: Streptococcus pneumoniae; assay: Antimicrobial activity against Streptococcus pneumoniae isolate 1564 by agar dilution method
[28] = tested on: Streptococcus pneumoniae; assay: Antimicrobial activity against Streptococcus pneumoniae isolate 2617 by agar dilution method; how it was run: as §1
[29] = tested on: Streptococcus pneumoniae; assay: Antimicrobial activity against Streptococcus pneumoniae isolate 2686 by agar dilution method; how it was run: as §1
[30] = tested on: Streptococcus pneumoniae; assay: Antimicrobial activity against Streptococcus pneumoniae isolate 2688 by agar dilution method; how it was run: as §1
[31] = tested on: Streptococcus pneumoniae; assay: Antimicrobial activity against Streptococcus pneumoniae isolate 2874 by agar dilution method; how it was run: as §1
[32] = tested on: Streptococcus pneumoniae; assay: Antimicrobial activity against Streptococcus pneumoniae isolate 2880 by agar dilution method; how it was run: as §1
[33] = tested on: Streptococcus pneumoniae; assay: Antimicrobial activity against Streptococcus pneumoniae isolate 3260 by agar dilution method
[34] = tested on: Streptococcus pneumoniae; assay: Antimicrobial activity against Streptococcus pneumoniae isolate 3263 by agar dilution method
[35] = tested on: Streptococcus pneumoniae; assay: Antimicrobial activity against Streptococcus pneumoniae isolate 3275 by agar dilution method; how it was run: as §1
[36] = tested on: Streptococcus pneumoniae; assay: Antimicrobial activity against Streptococcus pneumoniae isolate 3282 by agar dilution method
[37] = tested on: Streptococcus pneumoniae; assay: Antimicrobial activity against Streptococcus pneumoniae isolate 3346 by agar dilution method
[38] = tested on: Streptococcus pneumoniae; assay: Antimicrobial activity against Streptococcus pneumoniae isolate 3374 by agar dilution method; how it was run: as §1
[39] = tested on: Streptococcus pneumoniae; assay: Antimicrobial activity against Streptococcus pneumoniae isolate 3412 by agar dilution method; how it was run: as §1
[40] = tested on: Streptococcus pneumoniae; assay: Antimicrobial activity against Streptococcus pneumoniae isolate 3455 by agar dilution method
[41] = tested on: Streptococcus pneumoniae; assay: Antimicrobial activity against Streptococcus pneumoniae isolate 3458 by agar dilution method
[42] = tested on: Streptococcus pneumoniae; assay: Antimicrobial activity against Streptococcus pneumoniae isolate 3481 by agar dilution method; how it was run: as §1
[43] = tested on: Streptococcus pneumoniae; assay: Antimicrobial activity against Streptococcus pneumoniae isolate 3587 by agar dilution method
[44] = tested on: Streptococcus pneumoniae; assay: Antimicrobial activity against Streptococcus pneumoniae isolate 3681 by agar dilution method; how it was run: as §1
[45] = tested on: Streptococcus pneumoniae; assay: Antimicrobial activity against Streptococcus pneumoniae isolate 3791 by agar dilution method; how it was run: as §1
[46] = tested on: Streptococcus pneumoniae; assay: Antimicrobial activity against Streptococcus pneumoniae isolate 4747 by agar dilution method; how it was run: as §1
[47] = tested on: Streptococcus pneumoniae; assay: Antimicrobial activity against Streptococcus pneumoniae isolate 4755 by agar dilution method; how it was run: as §1

With `CO/N=C(\C(=O)N[C@@H]1C(=O)N2C(C(=O)O)=C(CSc3nc(=O)c(O)nn3C)CS[C@H]12)c1csc(N)n1` [CEFTRIAXONE] the MIC50 [1] was 0.03 mg/L (≈ 0.0541 µM), the MIC90 [1] was 0.06 mg/L (≈ 0.108 µM) and the MIC50 [2] was 0.125 mg/L (≈ 0.225 µM). It also gave an MIC90 [2] of 1 mg/L (≈ 1.8 µM), an MIC50 [3] of 1 mg/L (≈ 1.8 µM) and an MIC90 [3] of 2 mg/L (≈ 3.61 µM). For the same compound, the MIC50 [4] was 2 mg/L (≈ 3.61 µM), the MIC90 [4] was 2 mg/L (≈ 3.61 µM) and the MIC [5] was 0.03 mg/L (≈ 0.0541 µM). It also gave an MIC [6] of 0.016 mg/L (≈ 0.0289 µM), an MIC [7] of 0.25 mg/L (≈ 0.451 µM) and an MIC [8] of 4 mg/L (≈ 7.21 µM). The MIC [9] was 4 mg/L (≈ 7.21 µM), the MIC [10] was 0.12 mg/L (≈ 0.216 µM) and the MIC [11] was 2 mg/L (≈ 3.61 µM). It also gave an MIC [12] of 2 mg/L (≈ 3.61 µM), an MIC [13] of 0.12 mg/L (≈ 0.216 µM) and an MIC [14] of 0.12 mg/L (≈ 0.216 µM). The MIC [15] was 4 mg/L (≈ 7.21 µM), the MIC [16] was 1 mg/L (≈ 1.8 µM) and the MIC [17] was 2 mg/L (≈ 3.61 µM). It also gave an MIC [18] of 1 mg/L (≈ 1.8 µM), an MIC [19] of 2 mg/L (≈ 3.61 µM) and an MIC [20] of 1 mg/L (≈ 1.8 µM). For the same compound, the MIC [21] was 2 mg/L (≈ 3.61 µM), the MIC [22] was 2 mg/L (≈ 3.61 µM) and the MIC [23] was 2 mg/L (≈ 3.61 µM). It also gave an MIC [24] of 4 mg/L (≈ 7.21 µM), an MIC [25] of 4 mg/L (≈ 7.21 µM) and an MIC [26] of 4 mg/L (≈ 7.21 µM). The MIC [27] was > 8 mg/L, the MIC [28] was 1 mg/L (≈ 1.8 µM) and the MIC [29] was 2 mg/L (≈ 3.61 µM). For the same compound, the MIC [30] was 4 mg/L (≈ 7.21 µM), the MIC [31] was 2 mg/L (≈ 3.61 µM) and the MIC [32] was 0.5 mg/L (≈ 0.902 µM). For the same compound, the MIC [33] was 0.5 mg/L (≈ 0.902 µM), the MIC [34] was 1 mg/L (≈ 1.8 µM) and the MIC [35] was 0.25 mg/L (≈ 0.451 µM). It also gave an MIC [36] of 0.5 mg/L (≈ 0.902 µM), an MIC [37] of 1 mg/L (≈ 1.8 µM) and an MIC [38] of 1 mg/L (≈ 1.8 µM). The MIC [39] was 2 mg/L (≈ 3.61 µM), the MIC [40] was 1 mg/L (≈ 1.8 µM) and the MIC [41] was 1 mg/L (≈ 1.8 µM). The MIC [42] was 2 mg/L (≈ 3.61 µM), the MIC [43] was 1 mg/L (≈ 1.8 µM) and the MIC [44] was 1 mg/L (≈ 1.8 µM). It also gave an MIC [45] of 1 mg/L (≈ 1.8 µM), an MIC [46] of 2 mg/L (≈ 3.61 µM) and an MIC [47] of 2 mg/L (≈ 3.61 µM).

For `CC[C@H]1OC(=O)[C@H](C)[C@@H](O[C@H]2C[C@@](C)(OC)[C@@H](O)[C@H](C)O2)[C@H](C)[C@@H](O[C@@H]2O[C@H](C)C[C@H](N(C)C)[C@H]2O)[C@](C)(O)C[C@@H](C)CN(C)[C@H](C)[C@@H](O)[C@]1(C)O` [AZITHROMYCIN], the MIC50 [1] was 2 mg/L (≈ 2.67 µM), the MIC90 [1] was > 64 mg/L and the MIC50 [2] was 2 mg/L (≈ 2.67 µM). The MIC90 [2] was > 64 mg/L, the MIC50 [3] was 0.125 mg/L (≈ 0.167 µM) and the MIC50 [4] was > 64 mg/L. For the same compound, the MIC90 [4] was > 64 mg/L, the MIC [5] was > 64 mg/L and the MIC [6] was 0.06 mg/L (≈ 0.0801 µM). For the same compound, the MIC [7] was 4 mg/L (≈ 5.34 µM), the MIC [8] was 0.06 mg/L (≈ 0.0801 µM) and the MIC [9] was > 64 mg/L. For the same compound, the MIC [10] was 0.06 mg/L (≈ 0.0801 µM), the MIC [11] was > 64 mg/L and the MIC [12] was 4 mg/L (≈ 5.34 µM). The MIC [13] was 0.06 mg/L (≈ 0.0801 µM), the MIC [14] was 0.03 mg/L (≈ 0.0401 µM) and the MIC [15] was > 64 mg/L. For the same compound, the MIC [16] was 0.12 mg/L (≈ 0.16 µM), the MIC [17] was > 64 mg/L and the MIC [18] was 0.125 mg/L (≈ 0.167 µM). For the same compound, the MIC [19] was > 64 mg/L, the MIC [20] was > 64 mg/L and the MIC [21] was 2 mg/L (≈ 2.67 µM). The MIC [22] was 2 mg/L (≈ 2.67 µM), the MIC [23] was > 64 mg/L and the MIC [24] was > 64 mg/L. The MIC [25] was > 64 mg/L, the MIC [26] was > 64 mg/L and the MIC [27] was > 64 mg/L. The MIC [28] was 0.125 mg/L (≈ 0.167 µM), the MIC [29] was > 64 mg/L and the MIC [30] was > 64 mg/L. For the same compound, the MIC [31] was > 64 mg/L, the MIC [32] was > 64 mg/L and the MIC [33] was > 64 mg/L. For the same compound, the MIC [34] was > 64 mg/L, the MIC [35] was > 64 mg/L and the MIC [36] was > 64 mg/L. For the same compound, the MIC [37] was > 64 mg/L, the MIC [38] was > 64 mg/L and the MIC [39] was > 64 mg/L. For the same compound, the MIC [40] was > 64 mg/L, the MIC [41] was > 64 mg/L and the MIC [42] was > 64 mg/L. For the same compound, the MIC [43] was > 64 mg/L, the MIC [44] was 0.125 mg/L (≈ 0.167 µM) and the MIC [45] was > 64 mg/L. The MIC [46] was > 64 mg/L and the MIC [47] was > 64 mg/L.
